Assay results: ChEMBL document CHEMBL3632592, “Identification of Highly Promising Antioxidants/Neuroprotectants Based on Nucleoside 5'-Phosphorothioate Scaffold. Synthesis, Activity, and Mechanisms of Action” (J Med Chem, 2015)

Legend:
[1] = Antioxidant activity assessed as inhibition of Fe2+-induced DMPO-OH adduct formation from H2O2 preincubated for 30 secs followed by DMPO/H2O2 addition measured after 150 secs by ESR analysis; assay type: physicochemical
Procedure, shortened: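 Fenton/ESR spin trapping: 1 mM ammonium iron(II) sulfate was added to 5–500 µM compound, then Tris buffer pH 7.4 (final pH 7.2–7.4). After 30 s, 100 mM DMPO and 100 mM H2O2 were added (stock concentrations). The ESR spectrum was recorded 150 s after H2O2, at room temperature. DMPO-OH adduct expressed as % of control containing FeSO4, H2O2 and DMPO only.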

[2] = Antioxidant activity assessed as ABTS radical scavenging activity after 7 mins; assay type: physicochemical
Procedure, shortened: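 ABTS radical cation made from 7 mM ABTS with 2.45 mM persulfate (final), kept in the dark at room temperature 12–16 h. It was then diluted in water pH 7.4 to A734 0.80 and mixed with compound or Trolox standard (final 0–60 µM). A734 was read at 7 min. Percent inhibition plotted against concentration; at least three runs, in triplicate.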

[3] = Metal chelating activity assessed as inhibition of Fe2+-ferrozine complex formation at 200 uM after 10 mins relative to control; assay type: physicochemical
Procedure, shortened: (§1)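 Competitive ferrozine assay. FeSO4 (final 10 µM) and ferrozine (final 20 µM) are mixed with nucleotide in DDW at final 25–200 µM and agitated 10 min at room temperature. Absorbance of the Fe(II)-ferrozine complex is read at 562 nm with and without compound, and inhibition of complex formation is calculated. Three experiments, mean ± S.D.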

[4] = Metal chelating activity assessed as inhibition of Fe2+-ferrozine complex formation after 10 mins; assay type: physicochemical; procedure, shortened: as §1
[5] = Half life in human serum at 37 degC by HPLC analysis; assay type: ADME, cell-free
Procedure, shortened: (§2)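 Nucleotides were incubated in human blood serum or RPMI-1640 at 37 °C for 0.5–24 h. Hydrolysis was followed by the change in HPLC peak integration of each analogue over time, and half-life was derived from this.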

[6] = Half life of the compound in RPMI-1640 medium at 37 degC by HPLC analysis; assay type: ADME; procedure, shortened: as §2
Serum [7] = assay: Drug metabolism in human serum assessed as formation of adenosine at 37 degC measured over 24 hrs by HPLC analysis; assay type: ADME, cell-free
Procedure, shortened: (§3)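 Incubation in human blood serum and in RPMI-1640 at 37 °C for 0.5–24 h. The HPLC peak integration of each nucleotide is followed over time, and half-life comes from the decay. The products AMP and adenosine are seen as HPLC peaks.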

[8] = Neuroprotective activity against Fe2+-induced oxidative damage in rat primary cortical neurons assessed as cell viability after 24 hrs by MTT assay; assay type: functional, cell-based; details: Cerebral cortex neuron
Procedure, shortened: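 Rat (1-day-old) cortical neurons were grown serum-free in DMEM/F12 with B-27 on poly-ornithine, treated with Ara-C and cultured 5 d. Cells were pretreated with nucleotide (0.01–25 µM), then exposed to FeSO4 3 µM final for 24 h. MTT 1 mg/mL was added for 2 h at 37 °C, formazan dissolved in DMSO, A550 read. Viability given as % of vehicle control; three independent experiments in triplicate.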

Serum [9] = assay: Drug level in human serum treated with ADP at 37 degC measured over 24 hrs by HPLC analysis; assay type: ADME, cell-free; procedure, shortened: as §3
[10] = Drug level in RPMI-1640 medium treated with ADP at 37 degC measured over 24 hrs by HPLC analysis; assay type: physicochemical; procedure, shortened: as §3

| IC50 [1] [µM] | IC50 [2] [µM] | inhibition (INH) [3] [%] | IC50 [4] [µM] | half-life [5] [h] | half-life [6] [h] | Drug metabolism (Serum [7]) | Drug metabolism (Serum [9]) | Drug metabolism [10] | SMILES | EC50 [8] [µM] |
| --- | --- | --- | --- | --- | --- | --- | --- | --- | --- | --- |
| 170 | 30 | 40 | > 200 | 1.5 | 1.5 | metabolite_detected |  |  | Nc1ncnc2c1ncn2[C@@H]1O[C@H](COP(=O)(O)OP(=O)(O)O)[C@@H](O)[C@H]1O [ADENOSINE DIPHOSPHATE] | 19 |
|  |  |  |  |  |  |  | metabolite_detected | metabolite_detected | Nc1ncnc2c1ncn2[C@@H]1O[C@H](CO)[C@@H](O)[C@H]1O [ADENOSINE] |  |
